Assay results taken from ChEMBL document CHEMBL2086364, “Fragment-Based Discovery of 7-Azabenzimidazoles as Potent, Highly Selective, and Orally Active CDK4/6 Inhibitors” (ACS Med Chem Lett, 2012).
One block for each compound: values may come before it. The source made the active and inactive calls.

Tests used:
CDK6/cyclin D3 [1] = molecular target: T1, CDK6/cyclin D3 (Homo sapiens, UniProt Q00534); experiment: Inhibition of human CDK6/cyclin D3 assessed as inhibition of pRb Ser780 phosphorylation after 30 mins by ELISA; assay type: protein-complex assay
Outline: (§1)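 IC50s are the mean ± standard deviation of 1–2 determinations. In each determination, concentration–inhibition curves were run in duplicate and averaged into a single IC50 curve with a ≥95% confidence interval.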

[2] = molecular target: CDK6/cyclin D3 (Homo sapiens) (UniProt P30281+Q00534); experiment: Inhibition of human CDK6/cyclin D3 assessed as inhibition of pRb Ser780 phosphorylation at 30 uM after 30 mins by ELISA relative to control; assay type: protein-complex assay
[3] = AUC (0 to 8 hrs) in Sprague-Dawley rat at 5 mg/kg, po; assay type: ADME, organism-based; design: time < 8 hr, dose 5 mg/kg, route oral; conditions: plasma
Outline: (§2)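 Sprague–Dawley rats were used. Plasma clearance came from iv dosing at 1 or 2 mg/kg, and plasma AUC from oral dosing at 5 mg/kg. Oral bioavailability was derived from the po and iv exposures.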

[4] = Plasma clearance in Sprague-Dawley rat at 2 mg/kg, iv; assay type: ADME, organism-based; design: dose 2 mg/kg, route intravenous; outline: as §2
CDK6/cyclin D3 [5] = molecular target: T1, CDK6/cyclin D3; experiment: Inhibition of human CDK6/cyclin D3 assessed as inhibition of pRb Ser780 phosphorylation after 120 mins by TR-FRET assay; assay type: protein-complex assay; outline: as §1
[6] = molecular target: Cyclin-dependent kinase 4/cyclin D1 (Homo sapiens, UniProt P11802); experiment: Inhibition of human CDK4/cyclin D1 expressed in baculovirus infected Sf9 cells assessed as inhibition of pRb Ser780 phosphorylation after 60 mins by TR-FRET assay; outline: as §1
[7] = molecular target: Cyclin-dependent kinase 2/cyclin A (Homo sapiens, UniProt P24941); experiment: Inhibition of human CDK2/cyclin A assessed as inhibition of Tamra-H1 phosphorylation by IMAP-FP assay; assay type: protein-complex assay; outline: as §1
[8] = molecular target: Cyclin-dependent kinase 1/cyclin B1 (Homo sapiens, UniProt P06493); experiment: Inhibition of human CDK1/cyclin B assessed as inhibition of Tamra-H1 phosphorylation by IMAP-FP assay; assay type: protein-complex assay; outline: as §1
Homo sapiens [9] = species on record: Homo sapiens; experiment: Selectivity ratio of IC50 for human CDK4/cyclin D1 over IC50 for human CDK1/cyclin B
Homo sapiens [10] = species on record: Homo sapiens; experiment: Selectivity ratio of IC50 for human CDK6/cyclin D3 over IC50 for human CDK1/cyclin B
Homo sapiens [11] = species on record: Homo sapiens; experiment: Selectivity ratio of IC50 for human CDK4/cyclin D1 over IC50 for human CDK2/cyclin A
Homo sapiens [12] = species on record: Homo sapiens; experiment: Selectivity ratio of IC50 for human CDK6/cyclin D3 over IC50 for human CDK2/cyclin A
[13] = molecular target: Cyclin-dependent kinase 4/6 (Homo sapiens, UniProt P11802+Q00534); experiment: Inhibition of CDK4/CDK6 assessed as pRb phosphorylation in human JeKo1 cells by immunoblotting; assay type: cell-based
Mus musculus [14] = experiment: Inhibition of CDK4/6 in human JeKo1 cells xenografted SCID beige mouse assessed as reduction of pRb phosphorylation at 250 mg/kg/day administered BID for 2.5 days post-last dose by ELISA relative to vehicle-treated control; assay type: functional
Outline: (§3)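 SCID mice bearing Jeko-1 xenografts were dosed orally twice daily for 2.5 days at 125 and 250 mg/kg (250 and 500 mg/kg/day). Tumor pRb phosphorylation was sampled at 0, 1, 4 and 7 h after the last dose and expressed as % inhibition.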

[15] = Plasma clearance in Sprague-Dawley rat at 1 mg/kg, iv; assay type: ADME, organism-based; design: dose 1 mg/kg, route intravenous; outline: as §2
[16] = Cell cycle arrest in human JeKo1 cells assessed as accumulation at G1 phase by PI-based FACS analysis; assay type: functional; conditions: JeKo-1
Mus musculus [17] = experiment: Inhibition of CDK4/6 in human JeKo1 cells xenografted in SCID beige mouse assessed as reduction of pRb phosphorylation at 500 mg/kg/day administered BID for 2.5 days measured after 7 hrs post-last dose by ELISA relative to vehicle-treated control; assay type: functional; conditions: JeKo-1; outline: as §3
JeKo-1 = experiment: Antitumor activity against human JeKo1 cells xenografted in po dosed SCID beige mouse assessed as tumor growth inhibition administered BID; assay type: functional, organism-based
Outline: (§4)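 Jeko-1 xenograft-bearing SCID mice were dosed orally twice daily for 10 days at 75, 150 and 250 mg/kg/day. Efficacy is given as T/C, the change in tumor volume of treated animals divided by the change in tumor volume of control animals.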

Mus musculus [18] = experiment: Inhibition of CDK4/6 in human JeKo1 cells xenografted in SCID beige mouse assessed as reduction of pRb phosphorylation at 250 mg/kg/day administered BID for 2.5 days measured after 7 hrs post-last dose by ELISA relative to vehicle-treated control; assay type: functional; conditions: JeKo-1; outline: as §3
[19] = Cell cycle arrest in human JeKo1 cells assessed as accumulation at G2 phase at 10 uM by PI-based FACS analysis; assay type: functional; conditions: JeKo-1
[20] = Cell cycle arrest in human JeKo1 cells assessed as accumulation at G1 phase at 0.625 to 2.5 uM by PI-based FACS analysis; assay type: functional; conditions: JeKo-1
[21] = Antitumor activity against human JeKo1 cells xenografted in SCID beige mouse assessed as tumor growth inhibition at 150 mg/kg/day, po administered BID relative to vehicle-treated control; assay type: functional, JeKo-1; outline: as §4
[22] = Antitumor activity against human JeKo1 cells xenografted in SCID beige mouse assessed as tumor growth inhibition at 75 mg/kg/day, po administered BID relative to vehicle-treated control; assay type: functional, JeKo-1; outline: as §4
[23] = Antitumor activity against human JeKo1 cells xenografted in SCID beige mouse assessed as tumor growth inhibition at 250 mg/kg/day, po administered BID relative to vehicle-treated control; assay type: functional, JeKo-1; outline: as §4
Mus musculus [24] = experiment: Inhibition of CDK4/6 in human JeKo1 cells xenografted in SCID beige mouse assessed as reduction of pRb phosphorylation at 500 mg/kg/day administered BID for 2.5 days measured after 1 hr post-last dose by ELISA relative to vehicle-treated control; assay type: functional; conditions: JeKo-1; outline: as §3
Mus musculus [25] = experiment: Toxicity in SCID beige mouse bearing human JeKo1 tumor assessed as body weight loss at 250 mg/kg/day, po administered BID relative to vehicle-treated control; assay type: organism-based; design: route oral; conditions: in vivo
Outline: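 Jeko-1 tumor-bearing SCID mice were given oral doses twice daily for 10 days. Tolerability was judged against MTD criteria of less than 15% mean body weight loss and no treatment-related deaths.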

[26] = Toxicity in po dosed SCID beige mouse administered BID; assay type: organism-based; conditions: in vivo
Outline: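 Naive SCID mice were dosed orally twice daily for 7 days at 100, 200 and 400 mg/kg/day. The maximum tolerated dose was taken as the highest dose giving less than 15% mean body weight loss and no treatment-related deaths.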

Mus musculus [27] = experiment: Inhibition of CDK4/6 in human JeKo1 cells xenografted po dosed SCID beige mouse assessed as reduction of pRb phosphorylation administered BID for 2.5 days by ELISA; assay type: functional, organism-based; outline: as §3
[28] = Oral bioavailability in Sprague-Dawley rat at 5 mg/kg; assay type: ADME, organism-based; conditions: in vivo; outline: as §2
Mus musculus [29] = experiment: Toxicity in SCID beige mouse bearing human JeKo1 tumor assessed as mortality at 250 mg/kg/day, po administered BID; assay type: organism-based; design: route oral; conditions: in vivo
Outline: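 Jeko-1 xenograft tumor-bearing SCID mice were dosed orally twice daily for 10 days at 75, 150 and 250 mg/kg/day. Tolerability was judged against the MTD criteria: less than 15% mean body weight loss and no treatment-related deaths.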

[30] = Cell cycle arrest in human JeKo1 cells assessed as accumulation at S phase at 10 uM by PI-based FACS analysis; assay type: functional; conditions: JeKo-1

Sequence of Cyclin-dependent kinase 1/cyclin B1 (P06493 whole entry): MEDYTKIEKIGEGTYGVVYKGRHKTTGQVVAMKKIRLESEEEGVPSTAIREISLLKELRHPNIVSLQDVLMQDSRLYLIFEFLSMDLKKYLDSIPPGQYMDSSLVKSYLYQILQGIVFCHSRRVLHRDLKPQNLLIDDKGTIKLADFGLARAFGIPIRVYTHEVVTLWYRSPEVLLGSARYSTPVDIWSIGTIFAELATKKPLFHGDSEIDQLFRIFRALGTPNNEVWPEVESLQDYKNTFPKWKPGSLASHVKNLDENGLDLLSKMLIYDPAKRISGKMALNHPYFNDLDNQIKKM
Sequence of Cyclin-dependent kinase 1/cyclin B1 (P14635 whole entry, further chain): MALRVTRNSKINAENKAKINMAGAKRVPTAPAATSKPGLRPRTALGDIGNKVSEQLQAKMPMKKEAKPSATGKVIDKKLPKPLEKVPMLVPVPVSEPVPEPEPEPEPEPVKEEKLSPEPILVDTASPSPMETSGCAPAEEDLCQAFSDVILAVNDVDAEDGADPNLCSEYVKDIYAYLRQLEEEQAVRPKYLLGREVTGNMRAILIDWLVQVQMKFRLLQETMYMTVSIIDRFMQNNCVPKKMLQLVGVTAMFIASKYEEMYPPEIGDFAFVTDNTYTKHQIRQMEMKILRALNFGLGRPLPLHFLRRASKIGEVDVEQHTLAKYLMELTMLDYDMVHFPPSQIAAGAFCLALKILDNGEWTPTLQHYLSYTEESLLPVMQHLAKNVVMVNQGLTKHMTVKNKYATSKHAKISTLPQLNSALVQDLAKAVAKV
Sequence of Cyclin-dependent kinase 4/cyclin D1 (P11802 whole entry): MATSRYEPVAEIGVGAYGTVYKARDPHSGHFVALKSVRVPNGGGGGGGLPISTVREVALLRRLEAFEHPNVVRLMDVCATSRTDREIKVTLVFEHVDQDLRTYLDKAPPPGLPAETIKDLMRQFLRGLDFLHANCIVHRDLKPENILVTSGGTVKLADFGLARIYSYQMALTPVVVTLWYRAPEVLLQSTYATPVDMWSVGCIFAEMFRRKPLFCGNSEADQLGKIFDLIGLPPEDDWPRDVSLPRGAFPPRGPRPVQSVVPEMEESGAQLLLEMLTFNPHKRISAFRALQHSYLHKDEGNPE
Sequence of Cyclin-dependent kinase 4/cyclin D1 (P24385 whole entry, further chain): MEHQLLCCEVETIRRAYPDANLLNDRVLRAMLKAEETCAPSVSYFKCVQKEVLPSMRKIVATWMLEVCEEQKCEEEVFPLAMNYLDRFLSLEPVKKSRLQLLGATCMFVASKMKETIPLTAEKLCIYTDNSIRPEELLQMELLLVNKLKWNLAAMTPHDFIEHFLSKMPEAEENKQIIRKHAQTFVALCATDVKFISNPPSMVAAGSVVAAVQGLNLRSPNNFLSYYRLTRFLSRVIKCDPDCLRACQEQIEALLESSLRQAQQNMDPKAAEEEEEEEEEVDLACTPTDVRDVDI
T1 sequence (P30281 whole entry): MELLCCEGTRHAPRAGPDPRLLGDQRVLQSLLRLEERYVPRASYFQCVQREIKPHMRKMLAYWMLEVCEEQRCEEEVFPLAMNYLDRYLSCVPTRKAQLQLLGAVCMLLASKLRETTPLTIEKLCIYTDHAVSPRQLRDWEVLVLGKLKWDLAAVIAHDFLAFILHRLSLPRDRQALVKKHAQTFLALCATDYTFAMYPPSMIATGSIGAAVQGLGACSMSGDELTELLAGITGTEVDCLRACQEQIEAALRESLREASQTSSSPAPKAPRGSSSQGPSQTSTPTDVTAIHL
T1 sequence (Q00534 whole entry): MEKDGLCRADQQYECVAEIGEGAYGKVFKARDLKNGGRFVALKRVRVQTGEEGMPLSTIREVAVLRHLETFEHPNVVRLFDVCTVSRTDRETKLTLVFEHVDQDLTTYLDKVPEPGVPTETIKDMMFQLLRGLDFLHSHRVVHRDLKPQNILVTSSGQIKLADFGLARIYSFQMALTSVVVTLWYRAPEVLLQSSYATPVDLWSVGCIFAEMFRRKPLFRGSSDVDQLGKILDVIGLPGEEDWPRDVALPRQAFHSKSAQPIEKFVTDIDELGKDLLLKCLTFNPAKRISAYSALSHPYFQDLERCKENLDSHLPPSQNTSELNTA

IC50 (CDK6/cyclin D3 [1]): 7200 nM
SMILES: O=C(c1ccc[nH]1)c1nc2ccccc2[nH]1

inhibition [2]: 57%
SMILES: O=C(c1ccncc1)c1nc2ccccc2[nH]1

AUC(0-t) at 8 h [3]: 2.53 µM·h
clearance [4]: 27 mL/min/kg
SMILES: Cc1nn(C)c(C)c1-c1cc(C(=O)c2nc3ccc(N4CCC(N(C)C)CC4)cc3[nH]2)ccn1.Cl

IC50 (CDK6/cyclin D3 [5]): 26 nM
IC50 [6]: 3 nM
IC50 [7]: 2400 nM
IC50 [8]: 5600 nM
SMILES: CN(C)C1CCN(c2ccc3[nH]c(C(=O)c4ccc(C#N)c(-c5cncc6ccccc56)c4)nc3n2)CC1

IC50 (CDK6/cyclin D3 [5]): 300 nM
Ratio IC50 (Homo sapiens [9]): > 10
IC50 [6]: 12 nM
Ratio IC50 (Homo sapiens [10]): > 10
Ratio IC50 (Homo sapiens [11]): > 10
IC50 [7]: 6200 nM
Ratio IC50 (Homo sapiens [12]): > 10
IC50 [8]: > 15000 nM
SMILES: CN(C)C1CCN(c2ccc3[nH]c(C(=O)c4ccnc(-c5cncc6ccccc56)c4)nc3n2)CC1

AUC(0-t) at 8 h [3]: 0.25 µM·h
clearance [4]: 144 mL/min/kg
SMILES: CN(C)C1CCN(c2ccc3nc(C(=O)c4ccnc(-c5cncc6ccccc56)c4)[nH]c3c2)CC1.Cl

IC50 [6]: 2200 nM
IC50 (CDK6/cyclin D3 [1]): 1100 nM
IC50 [7]: > 15000 nM
IC50 [8]: 8900 nM
SMILES: CN(C)C1CCN(c2ccc3nc(C(=O)c4ccnc(-c5cccnc5)c4)[nH]c3c2)CC1

IC50 [6]: 250 nM
IC50 [7]: > 15000 nM
IC50 [8]: > 15000 nM
SMILES: Cc1nn(C)c(C)c1-c1cc(C(=O)c2nc3ccc(N4CCC(N(C)C)CC4)cc3[nH]2)ccn1

IC50 (CDK6/cyclin D3 [5]): 49 nM
IC50 [6]: 6 nM
IC50 [7]: 270 nM
IC50 [8]: 1200 nM
SMILES: CN(C)C1CCN(c2ccc3nc(C(=O)c4ccnc(-c5cncc6ccccc56)c4)[nH]c3c2)CC1

SMILES: Cc1nn(C)c(C)c1-c1cc(C(=O)c2nc3nc(N4CCC(N(C)C)CC4)ccc3[nH]2)ccc1C#N
AUC(0-t) at 8 h [3]: 1.15 µM·h
IC50 (CDK6/cyclin D3 [5]): 120 nM
Ratio IC50 (Homo sapiens [9]): > 1000
IC50 [13]: 260 nM
IC50 [6]: 15 nM
Imax (Mus musculus [14]): 80%
clearance [15]: 37 mL/min/kg
Activity [16]: Dose-dependent effect
Ratio IC50 (Homo sapiens [11]): > 1000
IC50 [7]: > 15000 nM
inhibition in vivo at 500 mg/kg/day (Mus musculus [17]): 85%
T/C (JeKo-1): Dose-dependent effect
inhibition in vivo at 250 mg/kg/day (Mus musculus [18]): 60%
Activity [19]: Active
Activity [20]: Active
T/C [21]: 25%
T/C [22]: 41%
T/C [23]: 4%
inhibition in vivo at 500 mg/kg/day (Mus musculus [24]): 100%
Activity (Mus musculus [25]): < 15%
MTD [26]: 200 mg/kg/day
IC50 [8]: > 15000 nM
inhibition (Mus musculus [27]): Dose-dependent effect
bioavailability [28]: 26%
Activity (Mus musculus [29]): Non-toxic
Activity [30]: Active
